Here are results for 13 compounds from ChEMBL document CHEMBL4813968, “Synthesis and evaluation of 3'-fluorinated 7-deazapurine nucleosides as antikinetoplastid agents” (Eur J Med Chem, 2021).

Bounds are passed on as bounds.

Data set [1] concerns Trypanosoma brucei brucei. As to the kind of experiment: Antitrypanosomal activity against Trypanosoma brucei brucei assessed as parasite growth inhibition. Format: functional, organism-based.
Data set [2] is described as follows: Selectivity index, ratio of EC50 for cytotoxicity against mouse primary macrophage to EC50 for antileishmanial activity against Leishmania infantum MHOM/MA(BE)/67 infected in mouse primary peritoneal macrophages. In kind it is toxicity. Conditions: read-out: Ratio EC50.
The test system of a further data set is Macrophage. As to the kind of experiment: Cytotoxicity against mouse primary macrophage cells assessed as reduction in cell viability. In kind it is cell-based. An outline of the steps: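 Macrophage toxicity was scored microscopically within the L. infantum assays, using cell detachment, lysis and granulation. At least 500 cells over adjacent fields were scored semi-quantitatively, and CC₅₀ was taken from % reduction in normal cells versus untreated controls.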

For the next data set, the system named is Leishmania infantum. In words: Antileishmanial activity against Leishmania infantum MHOM/MA(BE)/67 infected in mouse primary peritoneal macrophages treated 2 hrs post-infection and incubated for 5 days by Giemsa staining based microscopic analysis. In kind it is functional, organism-based. Conditions: MHOM/MA(BE)/67, Peritoneal macrophage. An outline of the steps:
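Peritoneal macrophages from mice, harvested 2 days after 2% potato starch stimulation, infected after 48 h with L. infantum in supplemented RPMI-1640 with 5% FCS. Compounds were added 2 h post-infection as a 10-point 4-fold dilution series, final DMSO <1%, and incubated 5 days at 37 °C, 5% CO₂. Amastigotes per macrophage were counted after 10% Giemsa staining, and IC₅₀ was taken from % reduction versus untreated-infected controls.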

Data set [3] can be described thus: Selectivity index, ratio of EC50 for cytotoxicity against human MRC5 cells to EC50 for antitrypanosomal activity against Trypanosoma cruzi Tulahuen CL2 infected in human MRC5 cells. Format: toxicity, cell-based. Conditions: read-out: Ratio EC50. An outline of the steps:
(§1)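 Selectivity index is the MRC-5 EC₅₀ divided by the parasite EC₅₀.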

The next data set deals with MRC5. In words: Cytotoxicity against human MRC5 cells assessed as reduction in cell viability after 3 days by resazurin dye based fluorimetric analysis. Particulars: MRC5, 72 h. An outline of the steps:
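MRC-5_SV2 cells, 1.5×10⁵ cells/mL in MEM with Earl's salts, L-glutamine, NaHCO₃ and 5% inactivated FCS, were exposed 3 days at 37 °C, 5% CO₂ to a 10-point 4-fold dilution series, final DMSO <1%. Resazurin was added for 4 h, fluorescence read at ex 550/em 590 nm, and IC₅₀ derived versus untreated and medium controls.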

The next data set relates to Trypanosoma cruzi. In words: Antitrypanosomal activity against Trypanosoma cruzi Tulahuen CL2 infected in human MRC5 cells assessed as inhibition of parasite growth incubated for 7 days by chlorophenol red-fl-D-galactopyranoside based spectrophotometric analysis. Particulars: Tulahuen CL2, MRC5, 168 h. In kind it is functional, organism-based. An outline of the steps:
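T. cruzi Tulahuen CL2 β-galactosidase strain was maintained on MRC-5_SV2 cells. Wells held 4×10³ cells plus 4×10⁴ parasites with a 10-point 4-fold compound series, final DMSO <1%. After 7 days at 37 °C, 5% CO₂, substrate was added and absorbance read at 540 nm after 4 h at 37 °C. IC₅₀ was taken from % reduction versus infected and uninfected controls.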

Data set [4] concerns Trypanosoma brucei rhodesiense. In words: Antitrypanosomal activity against Trypanosoma brucei rhodesiense assessed as parasite growth inhibition. Format: functional, organism-based.
A short description of data set [5]: Selectivity index, ratio of EC50 for human MRC5 cells to EC50 for antitrypanosomal activity against Trypanosoma brucei brucei. Format: toxicity. Particulars: read-out: Ratio EC50. An outline of the steps:
as §1

Data set [6] is described as follows: Selectivity index, ratio of EC50 for human MRC5 cells to EC50 for antitrypanosomal activity against Trypanosoma brucei rhodesiense. Format: toxicity. Particulars: read-out: Ratio EC50. An outline of the steps:
as §1

In general, EC50 refers to the concentration at which the effect is half-maximal. For the compound `Nc1ncnc2c1c(I)cn2[C@@H]1O[C@H](CO)[C@@H](F)[C@H]1O`, the EC50 in data set [1] is 0.032 µM; with Macrophage, 22 µM; in the data set with Leishmania infantum it was 2.33 µM; in the data set on MRC5 it was 6.65 µM; with Trypanosoma cruzi, 0.039 µM; in data set [4], 0.0077 µM. Moreover, the selectivity ratio in [2] is 9; in [3], 170; in data set [5] it was 201; in data set [6] it was 826.

As to `Nc1ncnc2c1c(-c1ccc(Cl)c(Cl)c1)cn2[C@@H]1O[C@H](CO)[C@@H](F)[C@H]1O`, the half-maximal effective concentration (EC50) in [1] is 2.7 µM; in the data set on Macrophage, 8 µM; with Leishmania infantum, 2.83 µM; in the data set on MRC5, 4.14 µM; in the data set on Trypanosoma cruzi, 0.22 µM; in data set [4] it was 1.55 µM. The selectivity ratio was determined as 3 in [2], 19 in data set [3], 1 in data set [5] and 2 in data set [6].

Consider `Cc1cn([C@@H]2O[C@H](CO)[C@@H](F)[C@H]2O)c2ncnc(N)c12`, for which the EC50 was 0.96 µM in data set [1]; more than 64 µM with Macrophage; 38.4 µM in the data set with Leishmania infantum; more than 64 µM in the data set on MRC5; 13.1 µM in the data set with Trypanosoma cruzi; 0.21 µM in data set [4]. Moreover, the selectivity ratio in [2] was more than 2; in data set [3], more than 5; in data set [5], more than 67; in [6], more than 312.

In the case of `Nc1ncnc2c1ccn2[C@@H]1O[C@H](CO)[C@@H](F)[C@H]1O`, the EC50 in data set [1] was 22.2 µM; in the data set with Macrophage it was more than 64 µM; in the data set with Leishmania infantum, 23.4 µM; in the data set on MRC5 it was more than 64 µM; in the data set on Trypanosoma cruzi, 9.09 µM; in data set [4], 1.47 µM. Also, the selectivity ratio was more than 2 in data set [2], more than 7 in data set [3], more than 2 in data set [5] and more than 44 in [6].

For `Nc1ncnc2c1ncn2[C@@H]1O[C@H](CO)[C@@H](F)[C@H]1O`, the EC50 is 0.032 µM in data set [1]; more than 32 µM in the data set with Macrophage; 27.5 µM with Leishmania infantum; 4.92 µM in the data set with MRC5; 0.55 µM with Trypanosoma cruzi; 0.017 µM in data set [4]. The selectivity ratio is more than 2 in [2], 9 in data set [3], 154 in data set [5] and 296 in data set [6].

In the case of `Nc1ncnc2c1c(-c1ccc(Cl)cc1)cn2[C@@H]1O[C@H](CO)[C@H](F)[C@H]1O`, the EC50 came out at 5.22 µM in data set [1]; 8 µM with Macrophage; 5 µM with Leishmania infantum; 21.7 µM in the data set on MRC5; 0.17 µM in the data set with Trypanosoma cruzi; 2.27 µM in [4]. Moreover, the selectivity ratio in data set [2] stood at 1; in data set [3], 130; in [5], 4; in data set [6], 10.

Turning to `Nc1ncnc2c1c(Cl)cn2[C@@H]1O[C@H](CO)[C@@H](F)[C@H]1O`, the EC50 is 0.13 µM in data set [1]; 0.13 µM in the data set with Macrophage; 0.09 µM in the data set on Leishmania infantum; 13.8 µM in the data set with MRC5; 0.071 µM in the data set with Trypanosoma cruzi; 0.031 µM in data set [4]. For the same compound, the selectivity ratio in [2] turned out to be 1; in data set [3], 194; in [5] it was 108; in data set [6], 448.

On to `Nc1ncnc2c1c(-c1ccc(Cl)c(Cl)c1)cn2[C@@H]1O[C@H](CO)[C@H](F)[C@H]1O`, for which the EC50 is 2.34 µM in data set [1]; 8 µM in the data set with Macrophage; 3.87 µM with Leishmania infantum; 7.38 µM in the data set on MRC5; less than 0.21 µM in the data set with Trypanosoma cruzi; 1.72 µM in data set [4]. Besides, the selectivity ratio turned out to be 2 in data set [2], 35 in data set [3], 3 in data set [5] and 4 in [6].

Regarding `Nc1ncnc2c1c(-c1ccc(F)cc1)cn2[C@@H]1O[C@H](CO)[C@H](F)[C@H]1O`, the half-maximal effective concentration (EC50) is 16.2 µM in data set [1]; 32 µM in the data set on Macrophage; 22.6 µM in the data set on Leishmania infantum; more than 64 µM in the data set with MRC5; 1.45 µM in the data set on Trypanosoma cruzi; 14.1 µM in data set [4]. Besides, the selectivity ratio in [2] is 1; in data set [3], more than 44; in [5], more than 4; in data set [6], more than 5.

With `Nc1ncnc2c1c(-c1ccccc1)cn2[C@@H]1O[C@H](CO)[C@@H](F)[C@H]1O`, the EC50 in data set [1] was 32 µM; in the data set on Macrophage, more than 64 µM; in the data set on Leishmania infantum it was 50.8 µM; with MRC5 it was more than 64 µM; with Trypanosoma cruzi it was 9.14 µM; in [4] it was 32.7 µM. In addition, the selectivity ratio is 1 in data set [2], more than 7 in data set [3], more than 2 in data set [5] and more than 1 in data set [6].

Regarding `Nc1ncnc2c1c(-c1ccc(Cl)cc1)cn2[C@@H]1O[C@H](CO)[C@@H](F)[C@H]1O`, the EC50 in data set [1] turned out to be 7.02 µM; in the data set on Macrophage it was 32 µM; in the data set on Leishmania infantum it was 12.7 µM; with MRC5, 16.9 µM; in the data set on Trypanosoma cruzi, 0.74 µM; in data set [4], 5.18 µM. In addition, the selectivity ratio in data set [2] was found to be 3; in [3] it was 23; in data set [5], 2; in data set [6] it was 2.

On to `Cc1cc(-c2cn([C@@H]3O[C@H](CO)[C@H](F)[C@H]3O)c3ncnc(N)c23)ccc1Cl`, for which the EC50 in data set [1] amounted to 7.23 µM; in the data set on Macrophage it was 8 µM; in the data set with Leishmania infantum, 5.34 µM; with MRC5, 20.9 µM; in the data set on Trypanosoma cruzi, 0.75 µM; in data set [4], 3.61 µM. Moreover, the selectivity ratio in data set [2] came out at 1; in data set [3], 28; in data set [5] it was 3; in data set [6] it was 6.

As for `C=Cc1cn([C@@H]2O[C@H](CO)[C@@H](F)[C@H]2O)c2ncnc(N)c12`, the EC50 in data set [1] is 0.81 µM; in the data set with Macrophage it was more than 64 µM; with Leishmania infantum, 39.3 µM; in the data set on MRC5, 20.2 µM; in the data set with Trypanosoma cruzi, 0.65 µM; in [4], 0.34 µM. The selectivity ratio in [2] was more than 1; in [3], 31; in data set [5], 25; in [6], 59.
